Experimental data gathered from unrelated publications.
Protocols differ between the studies behind these lines.
Target: AP2-associated protein kinase 1 (AAK1, Homo sapiens, UniProt Q2M2I8)
Effect on: binding

| Structure (SMILES) | method | concentration | remaining binding [%] |
| --- | --- | --- | --- |
| O=c1nc(-c2ccccn2)sc2ccccc12 | – | 1 µM | 100 |
| Nc1ncc2c(n1)-c1c([nH]c3ccc(C#CC4CC4)cc13)CCCC2 | competition with immobilised ligand | 1 µM | 92 |
| c1cnn2ncc(-c3ccnc(N4CCC45COC5)n3)c2c1 | – | 1 µM | 76 |
| O=C(O)c1cc(-c2ccc(C3CCNCC3)cc2)c2ccc(-c3ccc(C(F)(F)F)cc3)cc2c1 | – | 1 µM | 100 |
| COc1cnc(Nc2cccc(S(N)(=O)=O)c2)nc1N1CCN(c2ccccc2)CC1 | competition with immobilised ligand | 1 µM | 73 |
| O=C(c1ccc(Nc2ncc(Cl)c(-c3ccc(Cl)s3)n2)cc1)N1CCC(N2CCCC2)CC1 | competition with immobilised ligand | 1 µM | 41 |
| COc1ccnn2ncc(-c3ccnc(N(C)C)n3)c12 | – | 1 µM | 100 |
| O=C(NCCCN1CCOCC1)c1ccc(Nc2nccc(-c3cc4ccccc4s3)n2)cc1 | competition with immobilised ligand | 1 µM | 27 |
| O=C(NCc1ncc(C(F)(F)F)cc1Cl)c1ccc2c(c1)C1(CCS(=O)(=O)CC1)[C@H](C1CC1)N2S(=O)(=O)c1ccc(F)cc1 | – | 1 µM | 99 |
| N[C@@H]1CCN(c2nccc(-c3cnn4ncccc34)n2)C1 | – | 1 µM | 73 |
| CN(c1ccnc(CNc2nc(Nc3ccc4c(c3)CC(=O)N4)ncc2C(F)(F)F)n1)S(C)(=O)=O | – | 1 µM | 27 |
| CNC(=O)[C@@H]1CC[C@@H](n2c(-c3ccc4cnccc4c3)nc3ccc(C(=O)NCc4cccc(C(N)=O)c4)cc32)C1 | competition with immobilised ligand | 1 µM | 93 |
| CCCCN(CCCC)C(=O)CN1C[C@H](c2cc(OC)c3c(c2)OCO3)[C@@H](C(=O)O)[C@@H]1CC(C)(C)CCC | – | 1 µM | 100 |
| C[C@@H](c1ccc(-n2cnc3c(N)ncnc32)cc1)N1CCc2nn(C)c(Cc3ccccc3)c2C1=O | competition with immobilised ligand | 0.1 µM | 98 |
| CN(C)c1ncc(F)c(-c2cnn3ncccc23)n1 | – | 1 µM | 89 |
| O=C(NCCCN1CCOCC1)c1ccc(Nc2ncc(Cl)c(-c3ccc(Cl)s3)n2)cc1 | competition with immobilised ligand | 1 µM | 35 |
| CN(C)c1nccc(-c2cnn3ncccc23)n1 | – | 1 µM | 75 |
| O=C(NCC1CCOCC1)c1n[nH]cc1NC(=O)c1c(F)cccc1F | competition with immobilised ligand | 1 µM | 86 |
| CCc1ccccc1C(=O)Nc1n[nH]c2c(C)c(F)c(C3C(C#N)=C(C)N(C)C(C)=C3C#N)cc12 | – | 1 µM | 81 |
| C[C@H]1CCN(c2nccc(-c3cnn4ncccc34)n2)C1 | – | 1 µM | 64 |
| CC(=O)N1CCC(c2ccc(C(=O)NC(=N)N)cc2C(F)(F)F)CC1 | – | 1 µM | 100 |
| CC1CCCN1c1nccc(-c2cnn3ncccc23)n1 (stereo not shown) | – | 1 µM | 100 |
